ChEMBL document CHEMBL1157867, “Synthesis of substituted acridinyl pyrazoline derivatives and their evaluation for anti-inflammatory activity” (Eur J Med Chem, 2010)

Legend:
[1] = test system: Rattus norvegicus; assay: Antiinflammatory activity in Charles Foster albino rat assessed as carrageenan-induced paw edema at 50 mg/kg, po administered 1 hr before carrageenan challenge measured after 3 hrs relative to control; assay type: functional
Summary of the method: (§1)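 Charles-Foster albino rats of either sex, pregnant females excluded, 70–95 days old, 120–175 g, food and water ad libitum. Groups of six. Compounds in propylene glycol given orally 1 h before 0.05 mL of 1% carrageenan in 0.9% saline, injected under the plantar aponeurosis of the right hind paw. Paw volume read by plethysmometer before and 3 h after injection. Inhibition (%) = (1 − Vt/Vc) × 100.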

[2] = test system: Mus musculus; assay: Analgesic activity in albino mouse assessed as decrease in acetic acid-induced writhing at 50 mg/kg, ip administered 30 mins before acetic acid challenge measured after 1 hr relative to control; assay type: functional; parameters: scale not given: the % may be the effect or the level left; conditions: route intraperitoneal
Summary of the method: (§2)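 Mice of 15–25 g; compounds dissolved in propylene glycol. Acetic acid 0.5%, 0.25 mL/mouse, injected intraperitoneally 30 min after dosing. Mean number of writhes per group counted, and percent decrease versus control calculated after 60 min.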

[3] = Toxicity in ip dosed albino mouse; assay type: organism-based; conditions: in vivo, read-out: ALD50
Summary of the method: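 Acute lethal dose (ALD50) determined in albino mice of 15–25 g, given food pellets and water ad libitum. Compounds were dissolved in propylene glycol. The procedure followed a previously published method.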

[4] = test system: Mus musculus; assay: Analgesic activity in albino mouse assessed as decrease in acetic acid-induced writhing at 100 mg/kg, ip administered 30 mins before acetic acid challenge measured after 1 hr relative to control; assay type: functional; parameters: scale not given: the % may be the effect or the level left; conditions: route intraperitoneal; summary of the method: as §2
[5] = test system: Mus musculus; assay: Analgesic activity in albino mouse assessed as decrease in acetic acid-induced writhing at 25 mg/kg, ip administered 30 mins before acetic acid challenge measured after 1 hr relative to control; assay type: functional; parameters: scale not given: the % may be the effect or the level left; conditions: route intraperitoneal; summary of the method: as §2
[6] = test system: Rattus norvegicus; assay: Antiinflammatory activity in Charles Foster albino rat assessed as carrageenan-induced paw edema at 25 mg/kg, po administered 1 hr before carrageenan challenge measured after 3 hrs relative to control; assay type: functional; summary of the method: as §1
[7] = test system: Rattus norvegicus; assay: Antiinflammatory activity in Charles Foster albino rat assessed as carrageenan-induced paw edema at 100 mg/kg, po administered 1 hr before carrageenan challenge measured after 3 hrs relative to control; assay type: functional; summary of the method: as §1

Structure (SMILES)	Activity [1]	Activity [2]	LD50 [3]	Activity [4]	Activity [5]	Activity [6]	Activity [7]
COc1ccc2nc3ccccc3c(N3N=C(CBr)CC3=O)c2c1	13.5%	15.9%	> 1000 mg/kg				
O=C1CC(CBr)=NN1c1c2ccccc2nc2ccc(Br)cc12	17.1%	13.6%	> 1000 mg/kg				
COc1cc(Cl)c2nc3ccccc3c(N3N=C(CBr)CC3=O)c2c1	18.6%	16.3%	> 1000 mg/kg				
COc1cc(Cl)c2nc3ccccc3c(N3N=C(C)CC3=O)c2c1	14.4%	13.4%	> 1000 mg/kg				
CC1=NN(c2c3ccccc3nc3c(Cl)cc(Cl)cc23)C(=O)C1	17.6%	14.7%	> 1000 mg/kg				
O=C1CC(CBr)=NN1c1c2ccccc2nc2ccccc12	12.8%	13.2%	> 1000 mg/kg				
CC1=NN(c2c3ccccc3nc3ccccc23)C(=O)C1	10.8%	8.6%	> 1000 mg/kg				
CC1=NN(c2c3ccccc3nc3ccc(Cl)cc23)C(=O)C1	13.5%	12.6%	> 1000 mg/kg				
COc1ccc2nc3ccccc3c(N3N=C(C)CC3=O)c2c1	11.5%	10.8%	> 1000 mg/kg				
O=C1CC(CSc2nnc(-c3ccncc3)o2)=NN1c1c2ccccc2nc2c(Cl)cc(Cl)cc12	40.8%	33.5%	> 1000 mg/kg	42.4%	30.6%	32.1%	
COc1ccc2nc3ccccc3c(N3N=C(CSc4nnc(-c5ccncc5)o4)CC3=O)c2c1	31.2%	29.7%	> 1000 mg/kg				
O=C1CC(CSc2nnc(-c3ccncc3)o2)=NN1c1c2ccccc2nc2ccc(Br)cc12	31.5%	28.8%	> 1000 mg/kg				
O=C1CC(CBr)=NN1c1c2ccccc2nc2c(Cl)cc(Cl)cc12	20.7%	18.6%	> 1000 mg/kg				
O=C1CC(CSc2nnc(-c3ccncc3)o2)=NN1c1c2ccccc2nc2ccccc12	24.1%	25.9%	> 1000 mg/kg				
O=C1CC(CSc2nnc(-c3ccncc3)o2)=NN1c1c2ccccc2nc2ccc(Cl)cc12	27.2%	30.6%	> 1000 mg/kg				
O=C1CC(CBr)=NN1c1c2ccccc2nc2ccc(Cl)cc12	15.9%	16.4%	> 1000 mg/kg				
CC1=NN(c2c3ccccc3nc3ccc(Br)cc23)C(=O)C1	12.6%	12.9%	> 1000 mg/kg				
CC(=O)Oc1ccccc1C(=O)O [ASPIRIN]				59.3%	30.2%	30.25%	60.8%
CCCCC1C(=O)N(c2ccccc2)N(c2ccccc2)C1=O [PHENYLBUTAZONE]				42.6%	31%	31.4%	63.4%
